≈ marks a conversion by molar mass, not a printed value. Entries after “also recorded” stand apart in the source; their conditions may differ. Read-outs that look alike come from different tables or passages of the source.
Key:
[1] = system: L. donovani; conditions: cited from earlier work
[2] = system: Leishmania donovani promastigotes; conditions: earlier work; cited from earlier work
[3] = biological target: Leishmania DNA topoisomerase IB enzyme (LdTopIB) (Leishmania donovani, UniProt A0A3Q8IHS4+Q8WQM6); assay: Inhibition of the relaxation activity of recombinant LdTopIB; type: biochemical; conditions: plasmid DNA relaxation assay
Summary of the method: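 One unit of recombinant Leishmania donovani TopIB was incubated with negatively supercoiled pHOT plasmid DNA for 30 min at 37 °C, with test compound at 3.1–150 or 3.125–100 µM. A DMSO lane served as control. Reactions were stopped with 1% SDS plus 6.1 µg proteinase K. Products were separated on agarose gel and stained with ethidium bromide to score supercoiled, nicked and relaxed topoisomer bands.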

[4] = system: Murine macrophages; assay: Toxicity towards murine macrophages; type: cell-based; conditions: for IC50: read-out: Murine macrophages (IC50)
[5] = system: human TopIB (hTopIB); assay: Inhibition of the relaxation activity of human TopIB; type: biochemical; conditions: 3.125−100 μM acid 1, 30 min at 37°C
Summary of the method: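 Human TopIB relaxed supercoiled pHOT plasmid DNA alongside recombinant LdTopIB, with test compound at 3.125–100 µM and a DMSO vehicle lane. Reactions stopped with 1% SDS plus 6.1 µg proteinase K. Products resolved on agarose gel and stained with ethidium bromide. Supercoiled, nicked and relaxed topoisomer bands scored against a DNA-only lane (0.2 µg plasmid).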

[6] = system: Leishmania donovani promastigotes; assay: Antiprotozoal activity; type: cell-based; conditions: for EC50: read-out: L. donovani promastigotes (EC50)
[7] = system: L. donovani promastigotes; conditions: at 100 μg/mL; cited from earlier work

| EC50 [6] | SMILES | IC50 [4] | Effectiveness against L. donovani promastigotes (in words) [6] | Effect on motility of L. donovani promastigotes [7] | other results |
| --- | --- | --- | --- | --- | --- |
|  | CCCCCCCCCCCCCCCCCC(=O)O [n-octadecanoic acid] |  |  |  | MIC against L. donovani [1]: 1390 µM (≈ 395 µg/mL) |
|  | CCCCCCCCCCCCCCCCCCCC(=O)O [n-eicosanoic acid] |  |  |  | Effectiveness towards L. donovani promastigotes (in words) [2]: not effective at all |
| 404 ± 11.9 µM | CCCCCCCCCC/C=C\CCCC(OC)C(=O)O (racemic) [Acid 1, (±)-2-methoxy-6Z-heptadecenoic acid] | 484 ± 15.8 µM | not effective against L. donovani promastigotes |  | Inhibition of LdTopIB (in words) [3]: able to inhibit LdTopIB; Inhibition of hTopIB (in words) [5]: not effective against hTopIB |
|  | CCCCCCCCCC(=O)O [n-decanoic acid] |  |  | inhibited the motility |  |
| 74 ± 17.1 µM | CCCCCCCCCCC#CCCCC(OC)C(=O)O (racemic) [Acid 2, (±)-2-methoxy-6-heptadecynoic acid] | > 700 µM |  |  | Inhibition of LdTopIB (in words) [3]: inhibit LdTopIB; Toxicity towards murine macrophages (in words) [4]: did not display toxicity towards murine macrophages |
| > 100 µM | CCCCCCCCCCCCCCCCC(=O)O [n-heptadecanoic, n-heptadecanoic acid] | 52.6 ± 7.5 µM | not effective at all against the parasite |  | Effectiveness towards L. donovani promastigotes (in words) [2]: not effective at all |
| > 100 µM | CCCCCCCCCC/C=C\CCCCC(=O)O [6Z-heptadecenoic, 6Z-heptadecenoic acid] | 44.4 ± 1.6 µM | not effective against L. donovani promastigotes |  |  |
| > 1000 µM | CCCCCCCCCCCCCCCC(OC)C(=O)O (racemic) [Acid 3, (±)-2-methoxyheptadecanoic acid] | > 1000 µM | not effective at all against the parasite |  | Inhibition of LdTopIB (in words) [3]: did not inhibit LdTopIB; also recorded: do not inhibit the enzyme; also recorded: not inhibiting the enzyme |
|  | CCCCCCCCCCC#CCCCCC(=O)O [6-heptadecynoic, 6-heptadecynoic acid] |  |  |  | Toxicity towards murine macrophages (in words) [4]: considerable toxicity towards murine macrophages; IC50 ([4]; Mus musculus, Macrophage): 21.3 ± 0.9 µM; EC50 ([6]; Leishmania donovani): 25.1 ± 1.4 µM |
|  | CCCCCCCCCCCCCCCC(=O)O [n-hexadecanoic acid] |  |  | inhibited the motility |  |
|  | CCCCCCCCCCCC(=O)O [n-dodecanoic acid] |  |  | inhibited the motility |  |
|  | CCCCCCCCCCCCCCCCOP(=O)([O-])OCC[N+](C)(C)C [miltefosine] |  |  |  | IC50 ([4]; Mus musculus, Macrophage): 1.9 ± 0.4 µM; EC50 ([6]; Leishmania donovani): 0.8 ± 0.1 µM |
|  | CCCCCCCC/C=C\CCCCCCCC(=O)O [oleic acid] |  |  | no effect | MIC against L. donovani [1]: 90 µM (≈ 25.4 µg/mL) |

Reference: PMC3483880 (Pure and applied chemistry. Chimie pure et appliquee, 2012)
